# HMGR II inh: inhibitors of E. faecalis class II HMGR, primary screen, biochemical, Enterococcus faecalis. purified E. faecalis HMGR, NADPH absorbance 340 nm kinetic. actives 0.41% (n = 190,000). inhibition, % at 10 µM. HMG-CoA reductase (Enterococcus faecalis, mvaE);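 active = inhibition above a set limit, the median over all tested compounds plus 3 SD, cut at about 9.5% in these data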;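 also: enzyme runs in reverse so mevalonate oxidation gives rising NADPH absorbance; 0% = complete reaction with DMSO and 100% = background rate lacking mevalonate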
# PERK inh: block of dimerizer-induced PERK translation repression, primary screen, PERK inhibitor project, CHO PERK-DD cells, SEAP luminescence, HTS | Eukaryotic translation initiation factor 2-alpha kinase 3 (Homo sapiens), Q9NZJ5 | CHO PERK-DD fusion, SEAP luminescence translation reporter | inhibition, % at 5.6 µM | actives 0.17% (n = 220,000);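 active = inhibition above the mean inhibition of all tested compounds plus 3 SD, set separately per screening campaign, cut at about 2.9% in these data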;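 also: PERK kinase domain activated by AP20187 dimerizer at 100 nM; 0% = DMSO with dimerizer and 100% = rapamycin at 8.4 µM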
# TNF necrop inh: inhibitors of TNF-alpha triggered necroptosis, primary screen, cell-based, Jurkat FADD-/-, single concentration; Jurkat FADD-/- TNF necroptosis rescue, ATP luminescence, 24 h; 0 = TNF only, 100 = no-TNF cells; activation (protection from cell death), % at 10 µM; actives 0.068% (n = 220,000); AID 463075, 2010;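 active = activation, meaning protection from cell death, of at least 50% relative to plate controls; inactive = activation below 50%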;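 also: necroptosis triggered by 40 ng/mL TNF-alpha added together with compound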
# zVAD death inh: inhibitors of zVAD-triggered necroptosis, primary screen, L929 cells; AID 1377, 2008; L929 zVAD necroptosis rescue, ATP luminescence, 24 h; with zVAD 60 µM; viability rescue, % at 10 µM; actives 0.38% (n = 220,000);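 active = activation, scaled between plate controls, above about 75%, limit read from the data; inactive = activation under that limit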;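 also: 0% = zVAD with DMSO and 100% = DMSO alone without zVAD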
# Rad51 HR inh: human RAD51 strand exchange inhibitors, primary screen, biochemical, fluorescence. DNA repair protein RAD51 homolog 1 (Homo sapiens), Q06609. hRad51 DNA strand exchange, fluorescence dequenching. inhibition, % at 10 µM. actives 0.085% (n = 200,000). AID 1385, 2008;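 active = inhibition above 40% at the single screening dose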;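 also: 0% = DMSO control wells and 100% = blanks with heterologous ssDNA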
# Target sequence (Q06609 whole entry, looked up): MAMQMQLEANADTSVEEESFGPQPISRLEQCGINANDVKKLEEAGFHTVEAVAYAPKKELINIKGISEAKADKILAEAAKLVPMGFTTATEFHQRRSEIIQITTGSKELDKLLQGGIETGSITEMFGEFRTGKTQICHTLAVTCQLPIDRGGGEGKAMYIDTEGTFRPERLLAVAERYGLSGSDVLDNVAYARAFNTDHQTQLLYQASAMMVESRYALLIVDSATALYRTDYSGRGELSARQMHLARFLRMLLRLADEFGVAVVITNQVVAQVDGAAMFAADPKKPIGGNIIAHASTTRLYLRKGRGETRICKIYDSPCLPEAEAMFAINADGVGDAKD
#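 material = hRad51 filaments on single-stranded DNA | reagent = Donor/quencher-labelled 47-bp dsDNA substrate | compound = 10 µM final, single point | schedule = strand-exchange reaction 15 min at room temperature | measured by = fluorescein emission 520 nm, excitation 485 nm | read-out basis = % inhibition versus plate control and blank means | benchmarks = plate controls and plate blanks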
# Numbers without * were called inactive; nt = not tested or not shown. Compounds with a hit are over-represented: about 1% of the library has one in this group of screens.
SMILES,HMGR II inh,PERK inh,TNF necrop inh,zVAD death inh,Rad51 HR inh
CN1CCN(C(=O)/C(C#N)=C/c2ccc(OC(F)F)cc2)CC1,nt,1,2,-1,44*
COc1ccc(-c2nc(CN3CCCCC3c3cccnc3)c(C)o2)c(F)c1 (centres undefined),16*,0,2,-2,-2
CSc1nc(-c2ccccc2)cn1-c1ccc(NC(C)=O)cc1,9.8*,1,-1,1,1
CC(NC=C1C(=O)OC(C)(C)OC1=O)C(=O)O (centres undefined),-12,3.3*,0,0,nt
CCC(CC)c1nc(NCCC(=O)O)c2ccccc2n1,-7,3.1*,-3,0,4
CN(C)c1ccc(C=NCC2COc3ccccc3O2)cc1 (centres undefined),-2,1,-3,1,-8
COc1cccc(C2=NOC(C(=O)N3CCN(C(=O)c4ccco4)CC3)C2)c1 (centres undefined),0,0,2,77*,-6
CC(=O)c1ccc(N2Cc3ccccc3C3(CCOCC3)C2=N)cc1,-1,0,1,-1,-3
Cn1c(CN2CCCC2)c(C#N)c2ccccc21,15*,0,0,0,2
Cc1cccc(NC(=S)NNC(=O)c2ccco2)c1,-4,3.1*,-3,0,2
Nc1nonc1-n1nnc(C(=O)O)c1-c1cccs1,10*,0,-1,1,1
O=C(NCc1ccc(Cl)cc1)C(=O)Nc1nccs1,-2,0,1,1,3
NS(=O)(=O)c1ccc(NC(=O)COC(=O)COc2ccc(Br)cc2)cc1,nt,0,3,0,nt
CC1(C)Cc2c(sc(NC(=O)C3CC(Cl)=CCC3C(=O)O)c2C#N)CO1 (centres undefined),-7,0,-1,1,-6
C/C(CCc1ccccc1)=N/NC(=O)C(=O)NC(C)c1ccccc1 (centres undefined),4,1,1,6,21
c1csc(Cc2nc3ccccc3[nH]2)c1,2,1,65*,14,5
O=C(NN1C(=O)c2ccccc2NC1c1ccoc1)c1ccccc1 (centres undefined),-1,2,0,1,48*
COc1cc(NC(=S)NN2CCN(C)CC2)cc(OC)c1OC,0,0,0,2,4
COc1ccc(Br)cc1C(=O)Nc1ccc(C(=O)O)cc1,1,0,0,-1,1
COc1cc(NC(=O)COC(=O)c2cnccn2)c(C)cc1[N+](=O)[O-],nt,2,2,0,-26
Cc1ccc(N2CCCn3c2cc(C)c(C#N)c3=O)cc1C,9.8*,0,-2,0,0
CCN(C(=O)Cn1cc(C(F)(F)F)ccc1=O)c1c(N)n(Cc2ccccc2)c(=O)[nH]c1=O,16*,0,1,2,-6
Cc1ccc(/C=N/Nc2ncnc3nc[nH]c23)cc1,nt,0,-7,71,-1
CC(C)c1nnc(NC(=O)CCC(=O)N2CCN(c3ccccn3)CC2)s1,-2,1,-1,36,3
Cc1ccc(NC(=O)C(=O)NNC(=O)c2cccs2)cc1,10*,1,0,2,6
SMILES,HMGR II inh,PERK inh,TNF necrop inh,zVAD death inh,Rad51 HR inh
O=C(Nc1ccc(Oc2ccccc2)cc1)c1ccc(Cn2c(=O)[nH]c3ccsc3c2=O)cc1,20*,1,2,nt,nt
Cn1c(SCC(=O)Nc2ccc(NC(=O)c3cccs3)cc2)nnc1-c1ccncc1,11*,0,-1,0,-1
CCOC(=O)CCC(NC(=O)CC(=O)NC(CCC(=O)OCC)C(=O)OCC)C(=O)OCC (centres undefined),10*,2,0,4,1
CN(C)c1cccc2cccc(N(C)C)c12,nt,2,1,0,22
Cc1ccc(N2C(=O)N(CC(=O)N3CCOCC3)C(=O)C2C)cc1 (centres undefined),-5,0,0,-1,1
O=C1CC(=O)N(Cc2ccco2)C(=S)N1,21*,2,0,0,-3
c1ccc(OCCN2CCN(Cc3nc(-c4ccc5c(c4)OCO5)no3)CC2)cc1,4,0,2,1,nt
Cc1cc(C(=O)N/N=C/c2cccs2)no1,-1,1,2,0,nt
COc1ccccc1N(CC(=O)NC1CCCC1)C(=O)c1oc(C(C)(C)C)cc1C,2,-1,-1,-2,-46
Cn1cc([N+](=O)[O-])c(C(=O)NCc2ccco2)n1,-5,3.8*,0,1,12
CCOc1ccc2ccccc2c1CNCCN1CCOCC1,10*,0,0,0,-9
COc1ccc(-c2cn3cccnc3n2)cc1NC(=O)c1cc(OC)c(OC)c(OC)c1,9.6*,1,-1,1,-11
S=c1[nH]nc(-c2ccncc2)n1/N=C/C=C/c1ccccc1,nt,0,2,1,13
CC(=O)NC(Cc1cccc(F)c1)C(=O)NC1CCN(c2ncccc2[N+](=O)[O-])CC1 (centres undefined),16*,-1,1,8,6
CC1(C(=O)OCC(=O)Nc2ccc(C(N)=O)cc2)CC1(Cl)Cl (centres undefined),-3,0,1,7,1
COc1ccc(CNC(=O)COC(=O)CCC2CCCCC2)cc1,2,1,1,-1,-1
COc1ccc(Nc2nc(OC)nc(N3CCOCC3)n2)cc1,0,0,1,13,-73
O=C(Cn1nnc(-c2ccccc2F)n1)NCc1ccco1,-5,3,0,1,44*
COc1ccc(NC(=O)c2cncc(Br)c2)c(S(=O)(=O)N2CCOCC2)c1,11*,0,0,2,-5
C=CCNc1ncnc2c1ncn2C1OC(CO)C(O)C1O (centres undefined),-6,3.0*,-13,12,3
Cc1ccc(C(=O)Nc2ccc(C(F)(F)F)n(C)c2=O)cc1,-1,1,1,22,26
Cc1ccc(S(=O)(=O)N2CCN(C(=O)Cn3nc(C(=O)O)c4ccccc4c3=O)CC2)cc1,nt,0,1,1,-8
CC(=O)NC(Cc1cccc(C)c1)C(=O)NC1CCN(c2ncccc2[N+](=O)[O-])CC1 (centres undefined),1,1,0,1,-1
O=[N+]([O-])c1ccccc1OCCOCCOc1cccc2cccnc12,12*,-1,2,2,8
O=C1CCCc2c1[nH]c1ccccc21,3,0,0,0,-3
O=C(O)CCC(=O)NC(c1ccccc1)c1ccccc1,14*,1,0,1,8
Cn1c(SCC(=O)Nc2cc(Cl)cc(Cl)c2)nnc1-c1ccc2nonc2c1,nt,-1,-5,0,-4
CCOc1ccc(/C(O)=C2/C(=O)C(=O)N(CC3CCCO3)C2c2ccco2)cc1 (centres undefined),29*,0,-2,0,-9
O=C(c1ccc([N+](=O)[O-])c(CS(=O)(=O)c2ccc(Cl)cc2)c1)N1CCCC1,-1,0,0,-1,-6
